Where “and” joins values, the source holds several entries; their conditions need not be identical. Equal entries are not always repeated. Where two headings read alike, the source gives them in different places.
How the values were obtained:
mouse plasma = conditions: 1 μM
human liver microsomes [1] = conditions: for Measured Conc.: 60 min
[2] = cell-culture media with 10% FBS, 1 μM
[3] = Single-dose oral gavage PK at 10 mg/kg; assay type: in vivo, FVB mice; conditions: for AUClast / Cmax: mean ± SD, n = 2
How it was run: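 Female FVB mice (~25 g) were dosed at 10 mg/kg by oral gavage in 20% propylene glycol, 5% ethanol, 5% labrosol and 70% PEG400. Two mice per time point were killed by CO2 at 0.25, 0.5, 1, 2, 4, 6 and 24 h. Heparinized plasma and brain (diluted five-fold in water, homogenized) were assayed by LC/MS/MS.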

rat liver microsomes = test: Hepatic microsomal stability, rat; assay type: in vitro ADME; conditions: 1 μM
How it was run: (§1)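 Liver microsomes from mouse, rat or human (~0.5 mg/mL final) were incubated at 37°C with test compound at 1 μM final (0.6% ACN, 0.01% DMSO) in PBS pH 7.4 ± 0.05% PS80, with 1 mM NADPH or PBS.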

[4] = test system: human, mouse, rat, and dog liver microsomes; conditions: 10 μM, LC/MS/MS
human plasma = conditions: human plasma, 1 μM
CYP3A4 = CYP3A4 (Homo sapiens, UniProt P08684); test: CYP phenotyping in human liver microsomes, ketoconazole; conditions: NADPH + Ketoconazole
CYP2D6 = CYP2D6 (Homo sapiens, UniProt P10635); test: CYP phenotyping in human liver microsomes, quinidine; conditions: NADPH + Quinidine
mouse liver microsomes = test: Hepatic microsomal stability, mouse; assay type: in vitro ADME; conditions: 1 μM
How it was run: as §1

[5] = mouse brain homogenate, 1 μM, corrected for dilution
Media solubility = assay type: physicochemical; conditions: media used in the cell-based assays, 10% FBS
CYP1A2 = target: T1, CYP1A2 (Homo sapiens, UniProt P05177); test: CYP phenotyping in human liver microsomes, furafylline; conditions: NADPH + Furafylline
T1 sequence (P05177 1-516): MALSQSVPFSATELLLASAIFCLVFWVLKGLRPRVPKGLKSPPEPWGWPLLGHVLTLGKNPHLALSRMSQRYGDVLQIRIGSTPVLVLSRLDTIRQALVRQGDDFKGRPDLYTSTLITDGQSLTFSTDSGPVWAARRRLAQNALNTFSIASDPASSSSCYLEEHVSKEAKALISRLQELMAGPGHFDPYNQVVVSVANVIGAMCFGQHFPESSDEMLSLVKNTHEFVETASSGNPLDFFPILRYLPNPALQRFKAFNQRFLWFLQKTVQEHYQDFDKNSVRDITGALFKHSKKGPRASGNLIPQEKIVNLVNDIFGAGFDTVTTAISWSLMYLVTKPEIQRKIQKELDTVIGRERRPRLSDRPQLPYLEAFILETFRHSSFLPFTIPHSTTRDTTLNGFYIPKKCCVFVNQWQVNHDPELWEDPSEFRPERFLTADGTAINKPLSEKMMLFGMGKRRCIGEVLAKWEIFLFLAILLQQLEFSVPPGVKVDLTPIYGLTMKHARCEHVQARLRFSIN

human liver microsomes [6] = test: Hepatic microsomal stability, human; assay type: in vitro ADME; conditions: 1 μM
How it was run: as §1

CYP2C9 = CYP2C9 (Homo sapiens, UniProt P11712); test: CYP phenotyping in human liver microsomes, sulfaphenazole; conditions: NADPH + Sulphaphenazol
[7] = Solubility at pH 2, pH 7.4 and in FaSSIF; assay type: physicochemical; conditions: pH 7.4 (phosphate) buffer, room temperature overnight
[8] = Single-dose IV PK at 1 mg/kg; assay type: in vivo, FVB mice; conditions: IV 1 mg/kg, plasma
How it was run: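 Female FVB mice (~25 g) received 1 mg/kg by tail-vein injection in 10% DMSO in PEG400/water (1:1), 10% DMSO, or 10% ethanol in PEG400/water (1:1). Two mice per time point were killed by CO2 at 5 min and 0.25, 0.5, 1, 2, 4 and 6 h, and heparinized plasma was collected. After protein precipitation, samples were assayed by LC/MS/MS, and parameters came from noncompartmental sparse-sampling analysis.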

[9] = test system: PrP^Sc levels in ScN2a-cl3 cells; test: cells; assay type: cell-based, mouse
CYP2C19 [10] = target: CYP2C19 (Homo sapiens, UniProt P33261); conditions: NADPH + N-3-B
CYP2C19 [11] = conditions: NADPH + N-3-B
[12] = irreversible incubation condition, maximum metabolism, NADPH/No Inhibitor
[13] = reversible incubation condition, maximum metabolism, NADPH/No Inhibitor
[14] = reversible incubation condition, 1 μM, 60 min

CYP3A4, sequence (P08684 whole entry): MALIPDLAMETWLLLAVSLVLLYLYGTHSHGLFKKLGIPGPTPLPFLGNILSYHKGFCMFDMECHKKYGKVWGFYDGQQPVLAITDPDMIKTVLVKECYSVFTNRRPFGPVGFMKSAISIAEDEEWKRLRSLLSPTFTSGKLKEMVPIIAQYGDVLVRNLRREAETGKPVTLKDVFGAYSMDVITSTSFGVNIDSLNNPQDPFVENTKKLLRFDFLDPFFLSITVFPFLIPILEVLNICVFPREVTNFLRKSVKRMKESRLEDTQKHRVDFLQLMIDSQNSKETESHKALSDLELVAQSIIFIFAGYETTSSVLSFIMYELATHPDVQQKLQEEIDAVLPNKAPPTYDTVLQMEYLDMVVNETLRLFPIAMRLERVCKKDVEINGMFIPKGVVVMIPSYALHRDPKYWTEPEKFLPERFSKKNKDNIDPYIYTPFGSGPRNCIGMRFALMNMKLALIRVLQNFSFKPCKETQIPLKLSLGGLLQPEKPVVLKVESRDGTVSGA
CYP2C9, sequence (P11712 whole entry): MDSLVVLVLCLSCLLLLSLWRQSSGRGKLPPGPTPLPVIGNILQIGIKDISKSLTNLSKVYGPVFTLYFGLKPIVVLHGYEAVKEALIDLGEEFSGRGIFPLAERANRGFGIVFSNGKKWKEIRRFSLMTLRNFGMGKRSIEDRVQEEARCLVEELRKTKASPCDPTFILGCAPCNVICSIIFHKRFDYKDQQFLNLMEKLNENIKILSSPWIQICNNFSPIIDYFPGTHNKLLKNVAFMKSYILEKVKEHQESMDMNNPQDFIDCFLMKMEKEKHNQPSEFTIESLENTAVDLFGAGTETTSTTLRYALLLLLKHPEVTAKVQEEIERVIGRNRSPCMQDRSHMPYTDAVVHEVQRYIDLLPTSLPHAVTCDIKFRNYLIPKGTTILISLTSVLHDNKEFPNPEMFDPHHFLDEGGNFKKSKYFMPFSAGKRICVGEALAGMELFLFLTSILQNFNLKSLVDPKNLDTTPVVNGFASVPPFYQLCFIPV
CYP2D6, sequence (P10635 whole entry): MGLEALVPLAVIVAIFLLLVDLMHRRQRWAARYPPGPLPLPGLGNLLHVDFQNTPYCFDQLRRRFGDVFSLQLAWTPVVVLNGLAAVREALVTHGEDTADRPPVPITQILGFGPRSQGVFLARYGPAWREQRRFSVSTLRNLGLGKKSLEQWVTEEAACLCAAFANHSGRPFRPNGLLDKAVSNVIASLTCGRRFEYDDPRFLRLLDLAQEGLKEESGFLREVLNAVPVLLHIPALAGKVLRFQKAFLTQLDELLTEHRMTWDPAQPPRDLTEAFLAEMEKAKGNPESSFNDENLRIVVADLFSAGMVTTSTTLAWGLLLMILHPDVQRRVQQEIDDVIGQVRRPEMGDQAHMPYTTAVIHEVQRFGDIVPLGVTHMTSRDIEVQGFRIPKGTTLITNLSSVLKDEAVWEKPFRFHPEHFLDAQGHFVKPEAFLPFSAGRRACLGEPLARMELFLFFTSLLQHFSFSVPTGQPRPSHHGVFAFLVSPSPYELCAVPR
CYP2C19 (Homo sapiens, UniProt P33261), sequence (P33261 whole entry): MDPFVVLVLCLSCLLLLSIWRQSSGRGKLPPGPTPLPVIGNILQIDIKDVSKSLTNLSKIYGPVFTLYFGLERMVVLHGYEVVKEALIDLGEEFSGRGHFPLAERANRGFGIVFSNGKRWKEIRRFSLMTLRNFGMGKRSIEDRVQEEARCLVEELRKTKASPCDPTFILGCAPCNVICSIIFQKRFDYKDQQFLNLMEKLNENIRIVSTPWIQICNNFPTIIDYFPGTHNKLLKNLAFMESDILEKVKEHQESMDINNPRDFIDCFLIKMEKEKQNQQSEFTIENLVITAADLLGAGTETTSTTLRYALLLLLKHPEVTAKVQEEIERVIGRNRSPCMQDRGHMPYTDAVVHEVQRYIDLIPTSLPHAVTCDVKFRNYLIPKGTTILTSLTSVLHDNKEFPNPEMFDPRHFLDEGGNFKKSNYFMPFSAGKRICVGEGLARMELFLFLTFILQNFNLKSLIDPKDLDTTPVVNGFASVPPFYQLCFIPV

## Cc1ccc(Nc2nc(-c3ccc(-c4ccccc4)cc3)cs2)nc1 [IND24]
Mouse plasma
  Unbound (%): 6.6% and 6.63±1.55%
Human liver microsomes [1]; 1 μM, human liver microsomes
  Metabolism in HLM incubations: very little metabolism
Human liver microsomes [1]; [12]
  Disappearance %: 0 (−18) %
  Disappearance % Δ: 0%
Human liver microsomes [1]; irreversible incubation condition, maximum metabolism, NADPH/No Inhibitor, 1 μM
  Measured Conc.: 0.733 µM
Human liver microsomes [1]; irreversible incubation condition, negative control, No NADPH/No Inhibitor, 1 μM
  Measured Conc.: 0.622 µM
Human liver microsomes [1]; [13]
  Disappearance %: 0%
  Disappearance % Δ: 0%
Human liver microsomes [1]; reversible incubation condition, maximum metabolism, NADPH/No Inhibitor, 1 μM
  Measured Conc.: 0.655 µM
Human liver microsomes [1]; reversible incubation condition, negative control, No NADPH/No Inhibitor
  Disappearance %: 0%
Human liver microsomes [1]; reversible incubation condition, negative control, No NADPH/No Inhibitor, 1 μM
  Measured Conc.: 0.654 µM
[2]
  Unbound (%): 26% and 25.7±4.93%
[3]; PO 10 mg/kg vs IV 1 mg/kg, plasma
  %F (absolute oral bioavailability): 40% and 40.3%
[3]; PO 10 mg/kg, brain
  tmax: 4 h
  AUClast: 29.1 ± 1.24 µM·h
  Cmax: 2450 ± 740 nM
[3]; PO 10 mg/kg, plasma
  t1/2: 4.65 h
  tmax: 2 h
  AUClast: 11.2 ± 1.31 µM·h
  Cmax: 1660 ± 110 nM
Rat liver microsomes
  % remaining after a 60-min incubation: 90%
Rat liver microsomes; NADPH
  t1/2: > 1 h
[4]
  Metabolites observed: metabolites M1–M3 and M5 were observed in all of the microsomal assays while M4 was only observed in the dog liver microsomal incubation
Human plasma
  Unbound (%): 4.9% and 4.91±1.03%
CYP3A4
  CYP? (involvement of CYP3A4): Unlikely (unlikely for values <5)
  Disappearance %: 15%
  Disappearance % Δ: 0 (−15) %
CYP3A4; [14]
  Measured Conc.: 0.557 µM
CYP2D6
  CYP? (involvement of CYP2D6): Unlikely (unlikely for values <5)
  Disappearance %: 15%
  Disappearance % Δ: 0 (−15) %
CYP2D6; [14]
  Measured Conc.: 0.555 µM
Mouse liver microsomes
  % remaining after a 60-min incubation: 89%
Mouse liver microsomes; NADPH
  t1/2: > 1 h
[5]
  Unbound (%): 8% and 8.20±0.35%
Media solubility
  Solubility Media: >250 µM
CYP1A2
  Disappearance %: 0 (−23) %
  Disappearance % Δ: 0%
CYP1A2; irreversible incubation condition, 1 μM, 60 min
  Measured Conc.: 0.766 µM
Human liver microsomes [6]
  % remaining after a 60-min incubation: 105%
Human liver microsomes [6]; NADPH
  t1/2: > 1 h
CYP2C9
  CYP? (involvement of CYP2C9): Unlikely (unlikely for values <5)
  Disappearance %: 14%
  Disappearance % Δ: 0 (−14) %
CYP2C9; [14]
  Measured Conc.: 0.566 µM
[7]
  Solubility pH 7.4: <1 μM
[8]
  tmax: 4.98 min
[8]; female FVB mice
  CL: 15.3 mL/min/kg
  Vss: 2.46 L/kg
[8]; mean ± SD, n = 2
  AUClast: 2.78 ± 1.09 µM·h
  Cmax: 2490 ± 2650 nM
[8]; 1 mg/kg
  t1/2: 2.16 h
[9]
  EC50: 1270 nM
[9]; read-out: EC50, unbound compound
  EC50: 325 nM
CYP2C19 [10]
  CYP? (involvement of CYP2C19): Unlikely (unlikely for values <5)
  Disappearance % Δ: 0 (−18) %
CYP2C19 [11]
  Disappearance %: 18%
CYP2C19 [11]; [14]
  Measured Conc.: 0.537 µM
